In ChEMBL document CHEMBL1135021, “Biotinylated lithocholic acids for affinity chromatography of mammalian DNA polymerases alpha and beta” (Bioorg Med Chem Lett, 2002):

Columns and labels:
DNA polymerase beta [1] = target: T1, DNA polymerase beta (Rattus norvegicus, UniProt P06766); assay: Inhibition constant at a concentration of 10 uM on rat DNA polymerase beta as a function of nucleotide substrate concentration
Method in brief: (§1)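 Kinetic runs used calf thymus pol α or rat pol β (0.05 units each) preincubated with compound at 0 °C for 10 min in Tris–HCl pH 7.5/DTT/glycerol/EDTA buffer. Either poly(dA)/oligo(dT)12–18 (2/1) template-primer or dTTP substrate was varied. Km and Vmax came from double reciprocal plots, Ki from Dixon plots.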

DNA polymerase beta [2] = target: T1, DNA polymerase beta; assay: Inhibition constant at a concentration of 10 uM on rat DNA polymerase beta as a function of template primer dose; method in brief: as §1
Nucleic Acid [3] = assay: Inhibition constant at a concentration of 5 uM on calf DNA polymerase alpha as a function of template primer dose; format: nucleic-acid assay, Bos taurus; method in brief: as §1
Nucleic Acid [4] = assay: Inhibitory effect on the activity of mammalian DNA polymerase alpha was determined by inhibitory dose curves; format: nucleic-acid assay, Bos taurus
Method in brief: (§2)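 Calf thymus pol α (immunoaffinity-purified) and rat pol β, 0.05 units each final, with poly(dA)/oligo(dT)12–18 (2/1) and dTTP. Compounds in DMSO, sonicated 30 s, then preincubated with enzyme at 0 °C for 10 min in 50 mM Tris–HCl pH 7.5, 1 mM DTT, 50% glycerol, 0.1 mM EDTA. Mixtures added to standard reactions; activity without compound taken as 100%. IC50 from dose–response curves.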

Nucleic Acid [5] = assay: Inhibition constant at a concentration of 5 uM on calf DNA polymerase alpha as a function of nucleotide substrate concentration; format: nucleic-acid assay, Bos taurus; method in brief: as §1
DNA polymerase beta [6] = target: T1, DNA polymerase beta; assay: Inhibitory effect on the activity of mammalian DNA polymerase beta was determined by inhibitory dose curves; method in brief: as §2
DNA polymerase beta [7] = target: T1, DNA polymerase beta; assay: Inhibitory effect on the activity of rat DNA polymerase beta was determined by inhibitory dose curves
Method in brief: (§3)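 Rat DNA pol β, 0.05 units, with poly(dA)/oligo(dT)12-18 template-primer and dTTP substrate. Compounds in DMSO at various concentrations, sonicated 30 s, then preincubated with enzyme in 50 mM Tris–HCl pH 7.5, 1 mM DTT, 50% glycerol, 0.1 mM EDTA at 0 °C for 10 min before addition to the reaction mix. Activity without compound was set as 100%, and IC50 was read from dose–response curves.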

DNA polymerase beta [8] = target: T1, DNA polymerase beta; assay: Inhibition constant at a concentration of 5 uM on rat DNA polymerase beta as a function of nucleotide substrate concentration
Method in brief: (§4)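 Rat DNA pol β (0.05 units final) with poly(dA)/oligo(dT)12-18 (2/1) as template-primer and dTTP as nucleotide substrate. Inhibitor was dissolved in DMSO, sonicated 30 s, then preincubated with enzyme at 0 °C for 10 min in 50 mM Tris-HCl pH 7.5, 1 mM DTT, 50% glycerol and 0.1 mM EDTA. The mix was added to standard reactions with template-primer or dTTP varied. Ki came from double-reciprocal and Dixon plots.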

DNA polymerase beta [9] = target: T1, DNA polymerase beta; assay: Inhibition constant at a concentration of 5 uM on rat DNA polymerase beta as a function of template primer dose; method in brief: as §4
Nucleic Acid [10] = assay: Inhibitory effect on the activity of calf thymus DNA polymerase alpha was determined by inhibitory dose curves; format: nucleic-acid assay, Bos taurus
Method in brief: as §3, with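 “Calf thymus” for “Rat”, “α (immunoaffinity-purified),” for “β,”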

Nucleic Acid [11] = assay: Inhibition constant at a concentration of 25 uM on calf DNA polymerase alpha as a function of nucleotide substrate concentration; format: nucleic-acid assay, Bos taurus
Method in brief: (§5)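 Calf thymus DNA pol α (immunoaffinity-purified), 0.05 units. Compound in DMSO, sonicated 30 s, preincubated with enzyme in 50 mM Tris–HCl pH 7.5, 1 mM DTT, 50% glycerol, 0.1 mM EDTA at 0 °C for 10 min. Activity measured varying poly(dA)/oligo(dT)12-18 (2/1) template-primer or dTTP nucleotide substrate. Km and Vmax were taken from double reciprocal plots and Ki from Dixon plots.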

Nucleic Acid [12] = assay: Inhibition constant at a concentration of 25 uM on calf DNA polymerase alpha as a function of template primer dose; format: nucleic-acid assay, Bos taurus; method in brief: as §5

## C[C@H](CCC(=O)O)[C@H]1CC[C@H]2[C@@H]3CCC4C[C@@H](OC(=O)CCNC(=O)CCCCCNC(=O)CCCCCNC(=O)CCCCC5SCC6NC(=O)NC65)CC[C@]4(C)[C@H]3CC[C@]12C (stereo partly specified)
DNA polymerase beta [1]
  Ki: 20.1 µM
DNA polymerase beta [2]
  Ki: 12.8 µM
Nucleic Acid [3]
  Ki: 7.7 µM
Nucleic Acid [4]
  IC50: 10 µM
Nucleic Acid [5]
  Ki: 5.5 µM
DNA polymerase beta [6]
  IC50: 32 µM

## C[C@H](CCC(=O)O)[C@H]1CC[C@H]2[C@@H]3CCC4C[C@@H](O)CC[C@]4(C)[C@H]3CC[C@]12C (stereo partly specified)
DNA polymerase beta [7]
  IC50: 11 µM
DNA polymerase beta [8]
  Ki: 6.6 µM
DNA polymerase beta [9]
  Ki: 4.7 µM
Nucleic Acid [10]
  IC50: 40 µM
Nucleic Acid [11]
  Ki: 22.5 µM
Nucleic Acid [12]
  Ki: 15.3 µM

## C[C@H](CCC(=O)O)[C@H]1CC[C@H]2[C@@H]3CCC4C[C@@H](OC(=O)CCNC(=O)CCCCC5SCC6NC(=O)NC65)CC[C@]4(C)[C@H]3CC[C@]12C (stereo partly specified)
DNA polymerase beta [7]
  IC50: 31 µM
Nucleic Acid [10]
  IC50: 29 µM

## C[C@H](CCC(=O)O)[C@H]1CC[C@H]2[C@@H]3CCC4C[C@@H](OC(=O)CCNC(=O)CCCCCNC(=O)CCCCC5SCC6NC(=O)NC65)CC[C@]4(C)[C@H]3CC[C@]12C (stereo partly specified)
DNA polymerase beta [7]
  IC50: 46 µM
Nucleic Acid [10]
  IC50: 42 µM
